Experiments:
[1] = target: MAP kinase-activated protein kinase 2 (Homo sapiens) (UniProt P49137); experiment: Inhibition of human MAPKAP-K2 kinase assessed as residual enzyme activity at 0.1 uM
MCF7 = experiment: Antiproliferative activity against human MCF7 cells; type: functional, cell-based
Outline: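 HCT116, HT29 or MCF7 cells were seeded on day 0 in 1:1 Ham's F12/DMEM-high glucose with 10% FBS and 2 mM L-glutamine, then kept overnight at 37 °C in 5% CO2. On day 1, inhibitor in DMSO, diluted 20-fold in serum- and glutamine-free medium, was added. Viability was read on day 4 as total ATP by CellTiter-Glo luminescence.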

HCT-116 [2] = experiment: Antiproliferative activity against human HCT116 cells
HCT-116 [3] = experiment: Antitumor activity in human HCT116 cells xenografted athymic mouse assessed as growth inhibition at 1 mg/kg, po qd; type: functional; settings: read-out: TGI
[4] = target: CDK6/cyclin D3 (Homo sapiens) (UniProt P30281+Q00534); experiment: Inhibition of CDK6/CyclinD3 assessed as residual enzyme activity at 1 uM; type: protein-complex assay
[5] = target: Serine/threonine-protein kinase PLK3 (Homo sapiens) (UniProt Q9H4B4); experiment: Inhibition of Plk3 at assessed as residual enzyme activity at 1 uM
Serine/threonine-protein kinase PLK3 (Homo sapiens), sequence (Q9H4B4 whole entry, looked up): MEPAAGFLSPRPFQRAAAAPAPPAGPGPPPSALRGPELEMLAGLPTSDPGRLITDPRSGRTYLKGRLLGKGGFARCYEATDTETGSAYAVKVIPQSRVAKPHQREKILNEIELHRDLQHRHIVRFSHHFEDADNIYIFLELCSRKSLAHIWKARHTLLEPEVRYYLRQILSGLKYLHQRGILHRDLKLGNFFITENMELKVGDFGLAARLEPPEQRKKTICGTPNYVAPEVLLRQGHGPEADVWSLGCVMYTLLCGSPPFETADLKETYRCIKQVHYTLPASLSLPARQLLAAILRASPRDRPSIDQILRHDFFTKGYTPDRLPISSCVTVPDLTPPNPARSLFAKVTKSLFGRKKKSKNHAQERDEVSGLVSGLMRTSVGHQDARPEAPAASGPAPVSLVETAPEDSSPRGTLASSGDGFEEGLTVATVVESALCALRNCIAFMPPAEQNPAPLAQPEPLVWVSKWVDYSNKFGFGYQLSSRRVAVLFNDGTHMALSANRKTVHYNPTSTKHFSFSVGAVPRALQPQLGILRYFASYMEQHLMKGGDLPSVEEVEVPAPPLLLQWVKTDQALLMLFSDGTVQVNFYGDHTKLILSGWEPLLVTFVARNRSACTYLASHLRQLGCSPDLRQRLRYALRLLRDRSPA

HCT-116 [6] = experiment: Antitumor activity in human HCT116 cells xenografted athymic mouse assessed as growth inhibition at 2.5 mg/kg, po qd; type: functional; settings: read-out: TGI
[7] = target: ALK tyrosine kinase receptor (Homo sapiens) (UniProt Q9UM73); experiment: Inhibition of human ALK assessed as residual enzyme activity at 0.1 uM
[8] = target: NUAK family SNF1-like kinase 1 (Homo sapiens) (UniProt O60285); experiment: Inhibition of human ARK5 kinase assessed as residual enzyme activity at 0.1 uM
[9] = target: Tyrosine-protein kinase receptor UFO (Homo sapiens) (UniProt P30530); experiment: Inhibition of human Axl kinase assessed as residual enzyme activity at 0.1 uM
[10] = target: Calcium/calmodulin-dependent protein kinase type IV (Homo sapiens) (UniProt Q16566); experiment: Inhibition of human CaMK4 kinase assessed as residual enzyme activity at 0.1 uM
Calcium/calmodulin-dependent protein kinase type IV (Homo sapiens), sequence (Q16566 whole entry): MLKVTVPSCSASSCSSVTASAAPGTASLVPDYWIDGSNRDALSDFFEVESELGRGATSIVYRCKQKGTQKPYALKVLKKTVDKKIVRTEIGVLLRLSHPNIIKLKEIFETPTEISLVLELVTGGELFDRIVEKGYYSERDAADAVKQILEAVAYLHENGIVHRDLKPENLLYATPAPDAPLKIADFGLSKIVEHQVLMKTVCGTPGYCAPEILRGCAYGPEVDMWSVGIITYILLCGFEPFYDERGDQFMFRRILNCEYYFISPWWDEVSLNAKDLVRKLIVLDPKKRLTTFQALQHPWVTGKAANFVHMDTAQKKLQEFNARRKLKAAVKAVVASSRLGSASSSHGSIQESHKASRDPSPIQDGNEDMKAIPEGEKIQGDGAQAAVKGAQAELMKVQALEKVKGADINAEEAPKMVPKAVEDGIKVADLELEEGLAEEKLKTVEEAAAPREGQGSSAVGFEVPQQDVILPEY

[11] = target: Mast/stem cell growth factor receptor Kit (Homo sapiens) (UniProt P10721); experiment: Inhibition of human cKit assessed as residual enzyme activity at 0.1 uM
Mast/stem cell growth factor receptor Kit (Homo sapiens), sequence (P10721 whole entry): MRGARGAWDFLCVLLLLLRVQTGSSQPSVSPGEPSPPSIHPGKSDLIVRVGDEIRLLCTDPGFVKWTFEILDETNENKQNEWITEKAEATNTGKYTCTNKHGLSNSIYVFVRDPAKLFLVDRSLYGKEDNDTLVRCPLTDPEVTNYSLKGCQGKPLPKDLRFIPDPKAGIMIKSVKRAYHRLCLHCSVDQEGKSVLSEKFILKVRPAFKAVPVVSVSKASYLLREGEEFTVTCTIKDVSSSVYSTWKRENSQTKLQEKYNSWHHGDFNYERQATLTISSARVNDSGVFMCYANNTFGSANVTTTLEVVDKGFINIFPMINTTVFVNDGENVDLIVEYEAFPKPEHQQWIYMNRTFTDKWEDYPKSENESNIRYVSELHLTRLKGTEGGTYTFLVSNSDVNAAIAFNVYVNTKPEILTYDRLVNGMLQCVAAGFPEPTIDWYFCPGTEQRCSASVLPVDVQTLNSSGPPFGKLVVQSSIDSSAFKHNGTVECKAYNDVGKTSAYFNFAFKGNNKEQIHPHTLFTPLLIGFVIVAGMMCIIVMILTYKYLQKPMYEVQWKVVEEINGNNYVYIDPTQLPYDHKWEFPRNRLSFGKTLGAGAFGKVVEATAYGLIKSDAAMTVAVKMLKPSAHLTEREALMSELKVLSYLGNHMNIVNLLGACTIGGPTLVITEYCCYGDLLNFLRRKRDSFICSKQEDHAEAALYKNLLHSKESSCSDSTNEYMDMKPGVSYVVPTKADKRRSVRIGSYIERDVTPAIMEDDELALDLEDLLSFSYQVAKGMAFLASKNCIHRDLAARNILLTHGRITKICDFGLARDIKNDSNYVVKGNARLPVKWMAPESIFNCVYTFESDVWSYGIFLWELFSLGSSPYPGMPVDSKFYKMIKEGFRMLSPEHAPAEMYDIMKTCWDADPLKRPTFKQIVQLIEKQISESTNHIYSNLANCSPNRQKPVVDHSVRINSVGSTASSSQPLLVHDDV

[12] = target: Death-associated protein kinase 1 (Homo sapiens) (UniProt P53355); experiment: Inhibition of human DAPK1 kinase assessed as residual enzyme activity at 0.1 uM
[13] = target: Epidermal growth factor receptor (Homo sapiens) (UniProt P00533); experiment: Inhibition of human EGFR kinase assessed as residual enzyme activity at 0.1 uM
[14] = target: Ephrin type-A receptor 1 (Homo sapiens) (UniProt P21709); experiment: Inhibition of human EphA1 kinase assessed as residual enzyme activity at 0.1 uM
[15] = target: Ephrin type-B receptor 4 (Homo sapiens) (UniProt P54760); experiment: Inhibition of human EphB4 kinase assessed as residual enzyme activity at 0.1 uM
Ephrin type-B receptor 4 (Homo sapiens), sequence (P54760 whole entry): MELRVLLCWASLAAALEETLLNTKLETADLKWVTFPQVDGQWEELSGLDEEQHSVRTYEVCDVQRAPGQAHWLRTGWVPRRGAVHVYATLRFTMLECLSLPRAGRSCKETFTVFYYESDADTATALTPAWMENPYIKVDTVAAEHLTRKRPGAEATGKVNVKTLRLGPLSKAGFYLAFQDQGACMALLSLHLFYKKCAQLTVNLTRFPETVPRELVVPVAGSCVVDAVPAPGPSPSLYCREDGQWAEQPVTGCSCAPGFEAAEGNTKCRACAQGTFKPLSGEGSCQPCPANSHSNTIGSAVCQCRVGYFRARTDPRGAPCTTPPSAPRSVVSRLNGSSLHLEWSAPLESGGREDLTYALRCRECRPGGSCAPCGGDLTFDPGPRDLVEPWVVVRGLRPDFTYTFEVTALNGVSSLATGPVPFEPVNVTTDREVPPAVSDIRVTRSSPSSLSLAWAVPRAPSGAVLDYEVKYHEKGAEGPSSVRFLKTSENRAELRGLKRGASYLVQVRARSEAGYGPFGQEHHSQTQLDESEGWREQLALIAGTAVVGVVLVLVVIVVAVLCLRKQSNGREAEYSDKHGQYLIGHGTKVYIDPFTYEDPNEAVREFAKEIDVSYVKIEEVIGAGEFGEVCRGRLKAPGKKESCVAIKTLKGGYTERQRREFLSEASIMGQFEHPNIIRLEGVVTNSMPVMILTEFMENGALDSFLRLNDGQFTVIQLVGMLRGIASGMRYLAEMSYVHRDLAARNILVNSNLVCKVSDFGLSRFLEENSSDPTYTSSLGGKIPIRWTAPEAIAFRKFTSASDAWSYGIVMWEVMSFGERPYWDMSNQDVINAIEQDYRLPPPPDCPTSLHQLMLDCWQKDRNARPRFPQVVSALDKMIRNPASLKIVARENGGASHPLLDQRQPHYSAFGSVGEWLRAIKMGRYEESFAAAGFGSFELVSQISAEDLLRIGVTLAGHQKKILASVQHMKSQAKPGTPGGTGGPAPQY

[16] = target: Tyrosine-protein kinase Fer (Homo sapiens) (UniProt P16591); experiment: Inhibition of human Fer kinase assessed as residual enzyme activity at 0.1 uM
[17] = target: Homeodomain-interacting protein kinase 2 (Homo sapiens) (UniProt Q9H2X6); experiment: Inhibition of human HIPK2 kinase assessed as residual enzyme activity at 0.1 uM
[18] = target: Inhibitor of nuclear factor kappa-B kinase subunit alpha (Homo sapiens) (UniProt O15111); experiment: Inhibition of human IKKalpha kinase assessed as residual enzyme activity at 0.1 uM
[19] = target: Inhibitor of nuclear factor kappa-B kinase subunit beta (Homo sapiens) (UniProt O14920); experiment: Inhibition of human IKK-beta kinase assessed as residual enzyme activity at 0.1 uM
[20] = target: Mitogen-activated protein kinase 10 (Homo sapiens) (UniProt P53779); experiment: Inhibition of human JNK3 kinase assessed as residual enzyme activity at 0.1 uM
[21] = target: Tyrosine-protein kinase Lck (Homo sapiens) (UniProt P06239); experiment: Inhibition of human Lck assessed as residual enzyme activity at 0.1 uM
[22] = target: Tyrosine-protein kinase Lyn (Homo sapiens) (UniProt P07948); experiment: Inhibition of human Lyn kinase assessed as residual enzyme activity at 0.1 uM
[23] = target: Misshapen-like kinase 1 (Homo sapiens) (UniProt Q8N4C8); experiment: Inhibition of human MINK assessed as residual enzyme activity at 0.1 uM
[24] = target: Dual specificity mitogen-activated protein kinase kinase 6 (Homo sapiens) (UniProt P52564); experiment: Inhibition of human MKK6 assessed as residual enzyme activity at 0.1 uM
[25] = target: Myosin light chain kinase, smooth muscle (Homo sapiens) (UniProt Q15746); experiment: Inhibition of human MLCK kinase assessed as residual enzyme activity at 0.1 uM
Myosin light chain kinase, smooth muscle (Homo sapiens), sequence (Q15746 whole entry): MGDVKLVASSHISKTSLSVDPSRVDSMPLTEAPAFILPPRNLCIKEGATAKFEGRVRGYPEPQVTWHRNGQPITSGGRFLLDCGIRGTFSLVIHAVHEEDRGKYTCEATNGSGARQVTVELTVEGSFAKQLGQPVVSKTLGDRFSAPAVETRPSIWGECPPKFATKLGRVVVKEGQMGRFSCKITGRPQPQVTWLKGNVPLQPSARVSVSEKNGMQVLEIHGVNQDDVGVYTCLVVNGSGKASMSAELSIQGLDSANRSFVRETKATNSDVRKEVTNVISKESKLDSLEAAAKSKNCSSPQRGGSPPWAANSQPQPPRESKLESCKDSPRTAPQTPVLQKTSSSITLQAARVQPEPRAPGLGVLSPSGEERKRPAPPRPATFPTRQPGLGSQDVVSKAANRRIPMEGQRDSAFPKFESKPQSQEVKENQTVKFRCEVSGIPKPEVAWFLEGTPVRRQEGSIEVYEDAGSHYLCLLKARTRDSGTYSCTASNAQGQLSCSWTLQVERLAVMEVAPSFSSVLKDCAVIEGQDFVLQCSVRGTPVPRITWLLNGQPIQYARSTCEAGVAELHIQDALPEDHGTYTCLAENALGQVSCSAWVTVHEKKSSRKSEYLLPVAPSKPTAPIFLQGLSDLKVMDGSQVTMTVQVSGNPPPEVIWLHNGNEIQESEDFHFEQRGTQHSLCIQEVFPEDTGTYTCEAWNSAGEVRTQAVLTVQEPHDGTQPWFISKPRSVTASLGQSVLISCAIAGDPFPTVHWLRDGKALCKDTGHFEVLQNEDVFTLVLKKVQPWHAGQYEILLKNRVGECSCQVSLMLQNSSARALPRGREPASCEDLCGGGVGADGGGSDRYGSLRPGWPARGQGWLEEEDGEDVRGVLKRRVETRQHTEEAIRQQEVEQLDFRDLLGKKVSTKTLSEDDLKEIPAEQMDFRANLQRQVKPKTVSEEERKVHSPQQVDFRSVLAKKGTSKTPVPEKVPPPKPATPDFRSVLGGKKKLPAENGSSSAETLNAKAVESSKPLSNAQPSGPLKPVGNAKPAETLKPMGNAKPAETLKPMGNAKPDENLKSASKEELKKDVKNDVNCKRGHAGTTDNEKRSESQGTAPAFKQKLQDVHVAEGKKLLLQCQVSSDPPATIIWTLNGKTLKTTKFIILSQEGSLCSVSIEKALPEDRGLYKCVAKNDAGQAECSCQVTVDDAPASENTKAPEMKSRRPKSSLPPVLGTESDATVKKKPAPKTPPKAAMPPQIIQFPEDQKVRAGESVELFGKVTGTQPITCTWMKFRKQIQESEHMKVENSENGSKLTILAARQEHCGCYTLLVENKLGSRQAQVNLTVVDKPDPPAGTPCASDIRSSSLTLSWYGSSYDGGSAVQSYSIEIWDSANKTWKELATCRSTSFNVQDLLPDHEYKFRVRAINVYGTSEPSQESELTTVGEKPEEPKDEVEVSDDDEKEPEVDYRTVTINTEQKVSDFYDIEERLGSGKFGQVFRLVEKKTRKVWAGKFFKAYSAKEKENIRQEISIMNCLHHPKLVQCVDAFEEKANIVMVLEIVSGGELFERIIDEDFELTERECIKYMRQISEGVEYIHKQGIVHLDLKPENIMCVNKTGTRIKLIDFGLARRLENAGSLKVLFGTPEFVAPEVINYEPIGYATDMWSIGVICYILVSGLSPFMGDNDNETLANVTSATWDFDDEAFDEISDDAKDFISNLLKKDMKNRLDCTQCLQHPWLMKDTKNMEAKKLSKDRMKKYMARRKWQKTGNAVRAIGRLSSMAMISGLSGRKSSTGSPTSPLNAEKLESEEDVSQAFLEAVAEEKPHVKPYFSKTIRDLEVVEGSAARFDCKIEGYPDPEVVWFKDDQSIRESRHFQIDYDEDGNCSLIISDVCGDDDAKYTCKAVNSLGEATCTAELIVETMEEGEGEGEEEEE

[26] = target: Mitogen-activated protein kinase kinase kinase 9 (Homo sapiens) (UniProt P80192); experiment: Inhibition of human MLK1 kinase assessed as residual enzyme activity at 0.1 uM
[27] = target: Ribosomal protein S6 kinase alpha-5 (Homo sapiens) (UniProt O75582); experiment: Inhibition of human MSK1 kinase assessed as residual enzyme activity at 0.1 uM
[28] = target: Platelet-derived growth factor receptor alpha (Homo sapiens) (UniProt P16234); experiment: Inhibition of human PDGFRalpha assessed as residual enzyme activity at 0.1 uM
Homo sapiens [29] = species: Homo sapiens; experiment: Inhibition of human PKA assessed as residual enzyme activity at 0.1 uM
[30] = target: Protein kinase C alpha type (Homo sapiens) (UniProt P17252); experiment: Inhibition of human PKCalpha assessed as residual enzyme activity at 0.1 uM
[31] = target: Protein kinase C gamma type (Homo sapiens) (UniProt P05129); experiment: Inhibition of human PKCgamma kinase assessed as residual enzyme activity at 0.1 uM
[32] = target: Protein kinase C theta type (Homo sapiens) (UniProt Q04759); experiment: Inhibition of human PKCtheta kinase assessed as residual enzyme activity at 0.1 uM
[33] = target: Proto-oncogene tyrosine-protein kinase receptor Ret (Homo sapiens) (UniProt P07949); experiment: Inhibition of human Ret kinase assessed as residual enzyme activity at 0.1 uM
[34] = target: Ribosomal protein S6 kinase alpha-1 (Homo sapiens, UniProt Q15418); experiment: Inhibition of human Rsk1 kinase assessed as residual enzyme activity at 0.1 uM
[35] = target: SRSF protein kinase 1 (Homo sapiens) (UniProt Q96SB4); experiment: Inhibition of human SRPK1 kinase assessed as residual enzyme activity at 0.1 uM
[36] = target: Tyrosine-protein kinase ZAP-70 (Homo sapiens) (UniProt P43403); experiment: Inhibition of human ZAP70 kinase assessed as residual enzyme activity at 0.1 uM
Homo sapiens [37] = species: Homo sapiens; experiment: Inhibition of human PKBalpha assessed as residual enzyme activity at 0.1 uM
[38] = target: Serine/threonine-protein kinase 4 (MST1/STK4) (Homo sapiens) (UniProt Q13043); experiment: Inhibition of human MST1 kinase assessed as residual enzyme activity at 0.1 uM

Activity [1]: 104% | IC50 (MCF7): 100 nM | IC50 (HCT-116 [2]): 70 nM | Activity [4]: 103% | Activity [5]: 103% | Activity [7]: 23% | Activity [8]: 9% | Activity [9]: 66% | Activity [10]: 108% | Activity [11]: 77% | Activity [13]: 107% | Activity [14]: 79% | Activity [15]: 99% | Activity [16]: 53% | Activity [17]: 98% | Activity [18]: 110% | Activity [19]: 114% | Activity [20]: 101% | Activity [21]: 48% | Activity [22]: 60% | Activity [23]: 110% | Activity [24]: 102% | Activity [25]: 102% | Activity [26]: 16% | Activity [27]: 96% | Activity [28]: 91% | Activity (Homo sapiens [29]): 99% | Activity [30]: 103% | Activity [31]: 100% | Activity [32]: 95% | Activity [33]: 1% | Activity [34]: 29% | Activity [35]: 104% | Activity [36]: 127% | Activity (Homo sapiens [37]): 100% | Activity [38]: 49%
SMILES: CCN1C(=O)C(C)(C)c2cc3[nH]c4c(c3cc21)CCCc1c(C)n[nH]c1-4
inhibition in vivo at 1 mg/kg (HCT-116 [3]): 52% | inhibition in vivo at 2.5 mg/kg (HCT-116 [6]): 82% | Activity [12]: 107%

Reference: ChEMBL document CHEMBL1155876 (J Med Chem, 2008)
